Screening results as filed in PubChem BioAssay.
The entries come from a sample that favours hits as a whole.
Tb MetRS inh – blocks T. brucei methionyl-tRNA synthetase activity; 0.4% of 360,000 active; purified T. brucei MetRS, ATP depletion, Kinase-Glo luminescence; inhibition, % at 11.9 µM;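 active means inhibition above a per-plate cutoff of the control wells' mean inhibition plus 3 SD, cut at about 5.5% in these data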
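Test system: purified T. brucei MetRS enzyme. Also added: ATP, methionine and E. coli bulk tRNA substrates. Compound: 11.9 µM single point. Schedule: 15 min enzyme-compound preincubation, 2 h reaction, 10 min detection, 25 °C. Signal: luciferase luminescence of residual ATP, Kinase-Glo. Evaluation: percent inhibition versus plate control medians. Controls: DMSO wells, low control.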
UPR CHOP act – activators of apoptotic arm of unfolded protein response (CHOP). CHO-CHOP luciferase reporter, UPR activation, luminescence; percent of tunicamycin response over DMSO baseline. activation, % at 10 µM. 0.34% of 330,000 active;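 active means at 10 µM dose, activation of 40% or more, normalized to positive control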
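Assay system: CHO-CHOP cells, stable luciferase reporter of PERK-eIF2a-CHOP signalling / Buffer or medium: F12 plus 10% serum / Compound dosing: one dose, 10 µM in 0.5% DMSO / Times: 6 h compound treatment, 37 °C / Technique: luciferase luminescence / Read-out: % reporter activation, DMSO baseline versus tunicamycin full activation / Benchmarks: tunicamycin and DMSO controls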
V-ATPase pHluor – regulators of yeast V-ATPase proton transport | S. cerevisiae, pHLuorin cytosolic pH fluorescence | response, % at 10 µM | 0.37% of 350,000 active | AID 504577; in the data active means response mostly above about 7.3%, no sharp cut-off; inactive means mostly below about 5.4%; further: actives read high
CHOP inhibitor – inhibitors of CHOP induction in ER stress response | 3.8% of 220,000 active | inhibition, % at 10 µM | CHO-K1 CHOP-promoter luciferase, tunicamycin-induced, 15-18 h;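 active means compounds that reduced the stress-induced luciferase reporter signal by more than about 70% of percent inhibition, limit read from the data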
UPR XBP1 act – adaptive UPR (XBP1) activation; 0.33% of 330,000 active; activation, % at 20 µM; CHO-XBP1 luciferase reporter, IRE1-XBP1 UPR activation, luminescence; percent of tunicamycin response, DMSO as zero;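 active means versus positive control, 20 µM dose yields 30% or more activation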
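Material: CHO cell line with stable XBP1 luciferase reporter; schedule: 16-18 h cell attachment at 37 °C, then 6 h compound exposure; signal: glow luminescence from Steady-Glo reagent; medium: serum-containing F12 medium, 10% FBS; benchmarks: tunicamycin 10 µg/mL and vehicle-only wells; read-out: percent activation relative to tunicamycin reference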
UPR CHOP confirm – confirmation of apoptotic unfolded protein response (CHOP) activators. CHO-CHOP cells, CHOP-luciferase reporter luminescence; percent of tunicamycin response, DMSO as zero. AID 463112. 64% of 1,000 active. shares compounds with UPR CHOP act. activation, % at 10 µM; in the data active means activation above about 33%
XBP1 UPR conf – confirmation of adaptive unfolded protein response (XBP1) activators | 63% of 1,000 active | CHO-XBP1 IRE1-XBP1 luciferase reporter, luminescence | activation, % at 20 µM | shares compounds with UPR XBP1 act;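 active means reporter signal at least 30% of the positive control's activation in two or more of four replicate wells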
Each line names hits and unclear results; the compound was inactive in the other large screens (follow-up assays come after a bar, where shown).

O=C(NCc1cccs1)c1ccncc1	none
CCc1ccc2[nH]c(=O)c(CN(Cc3ccc(F)cc3)C(c3nnnn3CCN3CCOCC3)C(C)C)cc2c1 (stereo not drawn)	UPR CHOP act 55.0, UPR XBP1 act 38.5 | UPR CHOP confirm inactive | XBP1 UPR conf inactive
c1ccc2c(c1)CCN(Cc1nnnn1Cc1ccc3c(c1)OCO3)C2	none
CCOC(=O)c1cnc2c(c(C)nn2C)c1Oc1cc(Cl)cc(Cl)c1	none
O=C1c2ccccc2-n2c1nc1ccccc1c2=O	UPR CHOP act 77.3, UPR XBP1 act 34.2 | UPR CHOP confirm inactive | XBP1 UPR conf inactive
Cc1[nH]c2ccccc2c1CN1CCC(Cc2ccccc2)CC1	UPR CHOP act 45.9, UPR XBP1 act 33.2 | UPR CHOP confirm 46.8 | XBP1 UPR conf inactive
COCCN(C(=O)COC(=O)CCOc1ccccc1)c1c(N)n(Cc2ccccc2)c(=O)[nH]c1=O	none (no result: CHOP inhibitor)
CCc1ccc(NC(=O)CN(c2ccc3c(c2)OCO3)S(=O)(=O)c2c(C)noc2C)cc1	none
Cn1c2ccccc2c2cc(/C=N/NC(=O)c3cc(O)ccc3O)ccc21	UPR CHOP act 168.8, UPR XBP1 act 33.4 (no result: CHOP inhibitor) | UPR CHOP confirm 84.1 | XBP1 UPR conf 87.2
Nc1[nH]c(C(=O)c2ccccc2)c(-c2cccc3ccccc23)c1C(=O)NCc1ccccc1	none (no result: UPR CHOP act, V-ATPase pHluor, CHOP inhibitor, UPR XBP1 act)
O=c1oc2cc(OCc3c(F)cccc3Cl)ccc2cc1-c1ccccn1	none
CCOC(=O)c1c(NC(=O)c2cc(-c3ccc(O)cc3)on2)sc(C(C)=O)c1C	UPR CHOP act 78.1, UPR XBP1 act 84.1 | UPR CHOP confirm inactive | XBP1 UPR conf 43.2
Cc1nn(-c2ccccc2)c2sc(C(=O)NNC(=O)COc3ccccc3)cc12	none
CC(C)=CCc1cc(-c2oc3cc(O)cc(O)c3c(=O)c2O)ccc1O	none (no result: CHOP inhibitor)
CC(NC(=O)COC(=O)c1ccc[nH]c1=O)c1ccccc1 (stereo not drawn)	none (no result: CHOP inhibitor)
Cc1ccc(C(C)C)c(OCc2ccc(C(=O)N/N=C/c3ccc(O)c(O)c3)cc2)c1	UPR CHOP act 102.2, CHOP inhibitor 83.9, UPR XBP1 act 85.9 | UPR CHOP confirm 56.9 | XBP1 UPR conf 54.4
CCOC(=O)c1sc(NC(=S)NC(=O)c2ccccc2)c(C(=O)OCC)c1C	UPR CHOP act 51.2, CHOP inhibitor 77.1, UPR XBP1 act 50.7 | UPR CHOP confirm 98.4 | XBP1 UPR conf 114.2
COc1cc(C(=O)Nc2nc(-c3ccc(Cl)cc3)c(C)s2)ccc1OCC(=O)Nc1ccc(F)cc1	UPR CHOP act 126.7, CHOP inhibitor 76.9, UPR XBP1 act 99.3 | UPR CHOP confirm 70.5 | XBP1 UPR conf 109.4
COc1ccc(-n2c(C)cc(C(=O)CCl)c2C)cc1	UPR CHOP act 564.5, UPR XBP1 act 42.2 | UPR CHOP confirm 416.8 | XBP1 UPR conf 30.9
O=C1S/C(=C\C=C\c2ccco2)C(=O)N1c1ccc(O)cc1	UPR CHOP act 168.1, UPR XBP1 act 36.8 | UPR CHOP confirm inactive | XBP1 UPR conf inactive
O=C(N/N=C/c1ccc(O)c(O)c1)c1ccc(CSc2cccc3cccnc23)cc1	UPR CHOP act 106.2, UPR XBP1 act 50.8 | UPR CHOP confirm inactive | XBP1 UPR conf 54.4
Clc1ccc(-c2ccc(/C=N/Nc3nncc(-c4ccccc4)n3)o2)cc1	UPR CHOP act 41.8, UPR XBP1 act 75.6 | UPR CHOP confirm 44.0 | XBP1 UPR conf 145.3
CSCCC1NC(=O)N(CC(=O)Nc2ccc3c(c2)OCCO3)C1=O (stereo not drawn)	none (no result: CHOP inhibitor)
N#C/C(=C\c1ccc(Oc2ccc(C(F)(F)F)cc2[N+](=O)[O-])cc1)c1nc2ccccc2[nH]1	none
COc1ccc(/C=C/c2nc3cc(-c4ccccc4)ccc3o2)cc1O	UPR CHOP act 45.2, UPR XBP1 act 38.7 | UPR CHOP confirm 50.0 | XBP1 UPR conf 29.2
CCN(CC)C(=O)CSc1nc(N)c(C#N)c(-c2cccs2)c1C#N	none
Cc1cc(NC(=O)c2cc(-c3ccccn3)nc3ccc(Br)cc23)no1	UPR CHOP act 58.4, UPR XBP1 act 34.1 (no result: CHOP inhibitor) | UPR CHOP confirm 61.2 | XBP1 UPR conf 32.6
Oc1ccc(/C=N/Nc2cc(N3CCOCC3)nc(N3CCOCC3)n2)cc1O	UPR CHOP act 267.6, UPR XBP1 act 58.7 | UPR CHOP confirm 100.0 | XBP1 UPR conf 42.0
CCn1nc(C(=O)OCC(=O)N(CCC#N)c2ccccc2)c2ccccc2c1=O	none (no result: CHOP inhibitor)
COc1ccc(OCCN2CCC(C(=O)NC(c3ccsc3)c3ccccc3C)CC2)cc1 (stereo not drawn)	none (no result: UPR CHOP act, V-ATPase pHluor, CHOP inhibitor, UPR XBP1 act)
FC(F)(F)c1nnc2c(Sc3ccc(Cl)cc3)nc3ccccc3n12	UPR CHOP act 84.1, CHOP inhibitor 71.3, UPR XBP1 act 59.4 | UPR CHOP confirm 127.1 | XBP1 UPR conf 55.3
CCn1nnnc1SCC(=O)Nc1nc2ccccc2s1	none
Cc1cccc(OCC(=O)Nc2nonc2NC(=O)COc2cccc(C)c2)c1	none
COCc1cc(C)nc(OCC(=O)N/N=C/c2ccc(-c3cc([N+](=O)[O-])ccc3Cl)o2)c1C#N	UPR CHOP act 53.1, CHOP inhibitor 92.3, UPR XBP1 act 342.1 | UPR CHOP confirm 70.5 | XBP1 UPR conf 276.9
COc1ccc(OC)c(NC(=O)c2ccc3c(=O)n(CCc4ccccc4)c(=S)[nH]c3c2)c1	UPR CHOP act 46.4, CHOP inhibitor 100.4, UPR XBP1 act 36.1 | UPR CHOP confirm inactive | XBP1 UPR conf inactive
O=C(O)c1cc2c(ccc3ccccc32)oc1=O	none
Oc1ccc(/C=N/Nc2ncnc3c2ncn3Cc2ccccc2)cc1O	UPR CHOP act 222.6, UPR XBP1 act 136.2 | UPR CHOP confirm 66.9 | XBP1 UPR conf 75.8
O=C(NCc1cccs1)c1ccc(N2CCCCC2)nc1	none | XBP1 UPR conf inactive
CCn1cc(C(=O)NC(=S)Nc2sc3c(c2C(=O)OC)CCCCCC3)cn1	UPR CHOP act 70.6, CHOP inhibitor 77.7, UPR XBP1 act 60.1 | UPR CHOP confirm 35.2 | XBP1 UPR conf 56.9
Cc1ccc2sc(-c3ccc(NC(=O)c4cc(-n5cnnc5)ccc4Cl)cc3)nc2c1	UPR CHOP act 85.3, UPR XBP1 act 69.4 | UPR CHOP confirm inactive | XBP1 UPR conf inactive
CC1=C(/C=C/C(C)=C/C=C/C(C)=C/C(=O)Nc2ccc(O)cc2)C(C)(C)CCC1	UPR CHOP act 92.7, UPR XBP1 act 54.3 | UPR CHOP confirm 131.3 | XBP1 UPR conf 54.6
Cn1nc(C(F)(F)F)c(/C=N/OC(=O)c2ccccc2)c1SCc1ccccc1Cl	UPR CHOP act 52.2, UPR XBP1 act 91.0 | UPR CHOP confirm 99.6 | XBP1 UPR conf 114.7
COc1nc(N/N=C/c2ccc(-c3ccccc3[N+](=O)[O-])o2)nc(N2CCOCC2)n1	none
Oc1ccc(CN2CCC(Cc3ccccc3)CC2)c2cccnc12	UPR CHOP act 384.6, UPR XBP1 act 39.2 (no result: Tb MetRS inh, V-ATPase pHluor) | UPR CHOP confirm 254.4 | XBP1 UPR conf 30.7
CC(C)CC(=O)/C(=C/c1ccc(N(C)C)cc1)n1cncn1	none (no result: CHOP inhibitor)
